Assay results: ChEMBL document CHEMBL3112446, “Discovery and optimization of a new class of pyruvate kinase inhibitors as potential therapeutics for the treatment of methicillin-resistant Staphylococcus aureus infections” (Bioorg Med Chem, 2014)
≈ marks a conversion by molar mass, not a printed value. Calls of active or inactive are those of the source. The rule behind the calls is not given here.

Experiments:
[1] = system: HEK293; experiment: Cytotoxicity against HEK293 cells assessed as cell viability at 100 ug/ml; assay type: cell-based; details: human
[2] = system: HEK293; experiment: Cytotoxicity against HEK293 cells assessed as cell viability at 10 ug/ml; assay type: cell-based; details: human
[3] = system: HEK293; experiment: Cytotoxicity against HEK293 cells assessed as cell viability at 1 ug/ml; assay type: cell-based; details: human
[4] = Inhibition of methicillin-resistant Staphylococcus aureus pyruvate kinase; details: read-out: IC50
How it was run: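 His-tagged MRSA PK. Compounds diluted in 100% DMSO. IC50 calculated from a triplicate 15-point titration.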

[5] = system: Staphylococcus aureus; experiment: Antibacterial activity against Staphylococcus aureus ATCC 29213 by two fold serial dilution method; assay type: functional
[6] = system: Staphylococcus aureus; experiment: Antibacterial activity against Staphylococcus aureus […]; assay type: functional
[7] = system: Staphylococcus aureus; experiment: Antibacterial activity against Staphylococcus aureus MRSA252; assay type: functional
[8] = target: Pyruvate kinase PKLR (Homo sapiens) (UniProt P30613); experiment: Inhibition human pyruvate kinase R at 10 uM
Sequence of Pyruvate kinase PKLR (Homo sapiens) (P30613 whole entry, looked up, canonical isoform): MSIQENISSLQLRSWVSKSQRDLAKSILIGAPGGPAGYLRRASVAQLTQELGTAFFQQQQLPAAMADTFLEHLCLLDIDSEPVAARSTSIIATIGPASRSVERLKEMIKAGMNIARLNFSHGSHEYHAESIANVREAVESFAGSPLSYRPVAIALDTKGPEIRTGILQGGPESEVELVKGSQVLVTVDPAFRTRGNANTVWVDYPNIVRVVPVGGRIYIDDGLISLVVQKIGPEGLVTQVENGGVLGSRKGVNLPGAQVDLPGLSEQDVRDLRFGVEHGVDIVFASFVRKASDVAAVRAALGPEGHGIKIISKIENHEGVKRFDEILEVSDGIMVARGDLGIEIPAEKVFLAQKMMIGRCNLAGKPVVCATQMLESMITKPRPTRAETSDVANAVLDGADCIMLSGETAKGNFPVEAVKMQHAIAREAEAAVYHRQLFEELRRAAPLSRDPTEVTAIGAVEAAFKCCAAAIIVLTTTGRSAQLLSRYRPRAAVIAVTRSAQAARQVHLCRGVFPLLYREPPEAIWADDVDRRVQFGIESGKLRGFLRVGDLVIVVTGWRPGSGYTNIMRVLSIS
How it was run: (§1)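 His-tagged recombinant human PK isoforms were used. Compounds were diluted in 100% DMSO and tested at 10 µM, the highest concentration tested. Values are percent inhibition of enzymatic activity.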

[9] = system: Staphylococcus aureus; experiment: Inhibition of methicillin-resistant Staphylococcus aureus pyruvate kinase at 10 uM
How it was run: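 His-tagged MRSA PK. Compounds diluted in 100% DMSO. Percent inhibition reported at the highest concentration tested, 10 µM.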

[10] = target: Pyruvate kinase PKM (Homo sapiens) (UniProt P14618); experiment: Inhibition human pyruvate kinase M1 at 10 uM; how it was run: as §1
Sequence of Pyruvate kinase PKM (Homo sapiens) (P14618 2-531 limits assumed): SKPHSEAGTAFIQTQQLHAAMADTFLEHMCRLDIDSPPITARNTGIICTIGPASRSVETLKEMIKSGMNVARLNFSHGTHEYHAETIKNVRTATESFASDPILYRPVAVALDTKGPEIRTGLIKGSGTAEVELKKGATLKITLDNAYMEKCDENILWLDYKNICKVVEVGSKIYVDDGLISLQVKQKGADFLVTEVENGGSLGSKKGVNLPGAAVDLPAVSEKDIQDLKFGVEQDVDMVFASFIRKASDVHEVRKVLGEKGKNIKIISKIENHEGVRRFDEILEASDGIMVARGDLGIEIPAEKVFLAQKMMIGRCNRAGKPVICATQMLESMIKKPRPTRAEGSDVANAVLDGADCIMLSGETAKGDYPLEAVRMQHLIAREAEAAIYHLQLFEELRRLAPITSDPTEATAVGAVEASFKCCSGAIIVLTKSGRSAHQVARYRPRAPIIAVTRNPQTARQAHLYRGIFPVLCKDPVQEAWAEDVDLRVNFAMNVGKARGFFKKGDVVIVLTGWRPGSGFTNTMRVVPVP

[11] = target: Pyruvate kinase PKM (Homo sapiens) (UniProt P14618); experiment: Inhibition human pyruvate kinase M2 at 10 uM; how it was run: as §1
[12] = target: Pyruvate kinase PKLR (Homo sapiens) (UniProt P30613); experiment: Inhibition human pyruvate kinase L at 10 uM; how it was run: as §1
[13] = system: Staphylococcus aureus; experiment: Antibacterial activity against Staphylococcus aureus ATCC 29213 by two fold serial dilution method in presence of efflux inhibitor verapamil; assay type: functional
How it was run: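 S. aureus ATCC29213, 96-well twofold broth microdilution in CAMHB with verapamil 200 mg/L (sub-inhibitory) versus plain CAMHB. Incubated 18–24 h at 37 °C, OD600 read, compound-plus-medium background subtracted. MIC is the lowest concentration giving complete growth inhibition relative to compound-free wells.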

[14] = system: Staphylococcus aureus; experiment: Ratio of MIC90 for Staphylococcus aureus ATCC 29213 in presence of efflux inhibitor verapamil to MIC90 for Staphylococcus aureus ATCC 29213 in absence of efflux inhibitor verapamil; assay type: functional
How it was run: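 S. aureus ATCC 29213 broth microdilution in 96-well format, run in parallel in CAMHB with and without verapamil (200 mg/L, sub-inhibitory). Compounds were twofold serially diluted in DMSO and added to ~2.5 × 10^5 CFU/ml. Plates were incubated 18–24 h at 37 °C and read at OD600, with inhibitor-only wells subtracted as background. MIC is the lowest concentration giving complete growth inhibition versus compound-free wells, in duplicate or triplicate. The ratio compares the MIC with verapamil to the MIC without.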

[15] = system: Staphylococcus aureus; experiment: Antibacterial activity against methicillin-resistant Staphylococcus aureus MW2 by two fold serial dilution method; assay type: functional
[16] = system: Staphylococcus aureus; experiment: Inhibition of methicillin-resistant Staphylococcus aureus pyruvate kinase at 1 uM
[17] = system: Staphylococcus aureus; experiment: Bacteriostatic activity against Staphylococcus aureus harboring LAC Dpyk::ErmR mutant in Brain-Heart infusion broth medium at 1.6 uM after 8 to 24 hrs; assay type: functional, organism-based
How it was run: (§2)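 S. aureus LAC pyk::ErmR (pyk replaced by an ErmR cassette) and WT overnight cultures were washed twice in PBS and diluted to OD600 0.1 (~2.5 × 10^7 cfu/ml). Media were pre-warmed (37 °C) BHI or TSB without glucose plus 1% sodium pyruvate (TSB-G+P), ±1.6 µM inhibitor. Cultures grew at 37 °C, 250 rpm. Viable counts were taken by dilution plating on glucose-free TSA plus 1% pyruvate at 0, 8 and 24 h.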

[18] = system: Staphylococcus aureus; experiment: Bactericidal activity against Staphylococcus aureus harboring LAC Dpyk::ErmR mutant at 1.6 uM after 8 to 24 hrs; assay type: functional, organism-based; how it was run: as §2
[19] = system: Staphylococcus aureus; experiment: Bacteriostatic activity against Staphylococcus aureus harboring LAC Dpyk::ErmR mutant in TSB-G+P medium at 1.6 uM after 8 to 24 hrs; assay type: functional, organism-based; how it was run: as §2
[20] = system: Staphylococcus aureus; experiment: Bacteriostatic activity against wild type Staphylococcus aureus at 1.6 uM after 8 to 24 hrs; assay type: functional, organism-based
How it was run: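 Washed overnight cultures were diluted to OD600 = 0.1 (~2.5 × 10^7 cfu/ml) in pre-warmed medium, either BHI or glucose-free TSB with 1% sodium pyruvate, ±1.6 µM compound. Grown at 37 °C with shaking at 250 rpm. Viable counts by dilution plating on glucose-free TSA with 1% pyruvate at 0, 8 and 24 h.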

| SMILES | IC50 [4] [nM] | MIC>98 [5] [µg/mL] | inhibition [8] [%] | inhibition [9] [%] | inhibition [10] [%] | inhibition [11] [%] | inhibition [12] [%] | other results |
| --- | --- | --- | --- | --- | --- | --- | --- | --- |
| COc1ccc2[nH]c(-c3cc4ccc(Br)cc4[nH]3)cc2c1 | 2.5 | >64 |  |  |  |  |  | Cell viability [1]: 72%; Cell viability [2]: 88%; Cell viability [3]: 107% |
| O=C1NC[C@@H](c2c[nH]c3cc(Br)ccc23)N[C@H]1c1c[nH]c2cc(Br)ccc12 (relative stereo) [CIS-3,4-DIHYDROHAMACANTHIN B] | 16 |  |  |  |  |  |  | MIC [6]: 12.5 µg/mL (≈ 25.6 µM); MIC [7]: 12.5 µg/mL (≈ 25.6 µM) |
| Brc1ccc2[nH]c(C#Cc3cc4ccc(Br)cc4[nH]3)cc2c1 | 4.7 | 16 (≈ 38.6 µM) | 27.8 | 86.3 | 19.5 | 8.7 | 14 |  |
| O=[N+]([O-])c1cc(-c2cc3ccccc3[nH]2)ccc1-c1cc2ccc(Br)cc2[nH]1 | 1.8 | 2 (≈ 4.63 µM) | 0 | 86.2 | 9.5 | 6.8 | -8.9 |  |
| OCCn1c(-c2cc3ccc(Br)cc3[nH]2)cc2cc(Br)ccc21 | 1.3 | 2 (≈ 4.61 µM) | 25.2 | 101 | 14.6 | 12.1 | 6.8 |  |
| Cn1c(-c2cc3ccc(Br)cc3[nH]2)cc2cc(Br)ccc21 | 1 | >64 | 2.7 | 99 | 13.9 | 9.1 | 2.8 |  |
| Brc1ccc2cc(CCc3cc4ccc(Br)cc4[nH]3)[nH]c2c1 | 6.5 | >64 | 24.1 | 93.4 | 9.9 | 1.3 | 9.7 | Cell viability [1]: 85%; Cell viability [2]: 92%; Cell viability [3]: 104% |
| COCn1c(-c2cc3ccc(Br)cc3[nH]2)cc2cc(Br)ccc21 | 1.9 | >64 |  |  |  |  |  | Cell viability [1]: 73%; Cell viability [2]: 102%; Cell viability [3]: 123% |
| COc1cc(-c2cc3ccccc3[nH]2)ccc1-c1cc2ccc(Br)cc2[nH]1 | 2.1 | >64 | 13.5 | 62.2 | 7.3 | 14.6 | 4.3 |  |
| Brc1ccc2cc(-c3cc4ccc(Br)cc4[nH]3)[nH]c2c1 | 7 |  | 18.3 | 84.9 | 10.3 | 0.1 | 7.9 | Cell viability [1]: 118%; MIC [13]: 0.5 µg/mL; Cell viability [2]: 106%; Cell viability [3]: 103%; Ratio [14]: 32 |
| Brc1ccc2cc(/C=C/c3cc4ccccc4[nH]3)[nH]c2c1 | 4.5 | >64 | 23.8 | 93.4 | 16.1 | -0.9 | 12.9 | Cell viability [1]: 115%; Cell viability [2]: 114%; Cell viability [3]: 107% |
| Fc1ccc2[nH]c(-c3cc4ccc(Br)cc4[nH]3)cc2c1 | 2.8 |  |  |  |  |  |  | MIC [15]: 0.5 µg/mL (≈ 1.52 µM) |
| Brc1cc2cc(-c3cc4cc(Br)c(Br)cc4[nH]3)[nH]c2cc1Br | 2 |  | 20.7 | 97.6 | 11.1 | 2.3 | 8.2 | MIC [13]: 16 µg/mL; Ratio [14]: 4 |
| Brc1ccc2cc(-c3nc4ccccc4s3)[nH]c2c1 | 152 | >64 | 21.6 | 89.8 | 12.4 | 3 | 7.8 |  |
| Brc1ccc2cc(-c3ccc(-c4cc5ccc(Br)cc5[nH]4)s3)[nH]c2c1 |  | >64 |  |  |  |  |  | inhibition [16]: 28% |
| Brc1ccc2[nH]c(-c3cc4ccc(Br)cc4[nH]3)cc2c1 | 2.2 |  | 13.6 | 97.8 | 6.9 | 8.7 | 6.1 | MIC [15]: 0.5 µg/mL (≈ 1.28 µM) |
| Brc1ccc2cc(-c3ccc(-c4cc5ccc(Br)cc5[nH]4)cc3)[nH]c2c1 |  | >64 |  |  |  |  |  | inhibition [16]: 54% |
| Brc1ccc2cc(-c3cc4ccccc4o3)[nH]c2c1 | 108 | >64 | -5.5 | 95.9 | 5.3 | 0.4 | -6 |  |
| Clc1ccc2[nH]c(-c3cc4ccc(Br)cc4[nH]3)cc2c1 | 2 |  |  |  |  |  |  | MIC [13]: 0.5 µg/mL; Activity [17]: Active; MIC [15]: 0.5 µg/mL (≈ 1.45 µM); Activity [18]: inactive; Activity [19]: inactive; Activity [20]: Active |
| Brc1ccc2cc(-c3cc4cc(Br)c(Br)cc4[nH]3)[nH]c2c1 | 1.5 | 0.5 (≈ 1.07 µM) | 33.4 | 94.1 | 8.6 | 15.8 | 23.7 | Cell viability [1]: 63%; Cell viability [2]: 71%; Cell viability [3]: 102% |
| Brc1ccc2[nH]c(-c3cc4ccccc4s3)cc2c1 |  | >64 |  |  |  |  |  | inhibition [16]: 42% |
